Measurements from ChEMBL document CHEMBL1147113, “Miltefosine (hexadecylphosphocholine) inhibits cytochrome c oxidase in Leishmania donovani promastigotes” (Antimicrob Agents Chemother, 2007).
The source made the active and inactive calls. The calls are words filed in the database; no cut-off is given here.

Legend:
[1] = system: Leishmania donovani; assay: Effect on mitochondrial function in Leishmania donovani MHOM/SD/00/1S-2D promastigotes assessed as decrease in oxygen consumption at 20 uM after 14 hrs relative to control; format: functional; parameters: scale not given: the % may be the effect or the level left
Outline: (§1)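 Promastigotes incubated 14 h at 25°C with drug in RPMI-10% HIFCS at 2 × 10⁶ cells/ml. They were then washed and resuspended in respiration buffer at 10⁸ cells/ml with 5 mM succinate and 1 mg/ml BSA. Clark-electrode O₂ uptake at 25°C, given as nmol O₂/min/10⁸ cells and as % of untreated.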

[2] = system: Leishmania donovani; assay: Effect on apoptosis induction in Leishmania donovani MHOM/SD/00/1S-2D promastigotes assessed as accumulation in sub-G1 phase at 20 uM after 24 hrs by propidium iodide staining
[3] = system: Leishmania donovani; assay: Growth inhibition of Leishmania donovani MHOM/SD/00/1S-2D promastigotes assessed as inhibition of MTT reduction after 14 hrs; format: functional, organism-based
Outline: (§2)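 Late-exponential promastigotes at 2 × 10⁶ cells/ml in RPMI-10% HIFCS with drug, 14 h at 25°C. Washed at 4°C in Hanks-10 mM glucose, then given 0.5 mg/ml MTT for 2 h. Formazan dissolved in 10% SDS and read at 595 nm. Triplicates, at least two experiments; EC50 by Litchfield-Wilcoxon.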

[4] = system: Leishmania donovani; assay: Effect on mitochondrial membrane potential in Leishmania donovani MHOM/SD/00/1S-2D promastigotes by measuring the decrease in rhodamine 123 accumulation after 14 hrs; format: functional, organism-based
Outline: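 After 14 h of drug exposure at 25°C, parasites washed twice at 4°C in Hanks-glucose and loaded with rhodamine 123 (0.3 μg/ml, 5 min, 37°C). Washed again, resuspended at 2 × 10⁶ cells/ml and read by flow cytometry (ex 488/em 525 nm; 20,000 events). Geometric mean fluorescence recorded; 10 mM KCN-poisoned cells served as depolarized control.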

[5] = system: Leishmania donovani; assay: Effect on mitochondrial function in Leishmania donovani MHOM/SD/00/1S-2D promastigotes assessed as decrease in oxygen consumption at 40 uM after 14 hrs relative to control; format: functional; parameters: scale not given: the % may be the effect or the level left; outline: as §1
[6] = system: Leishmania donovani; assay: Effect on oxygen consumption rate in digitonin-permeabilized Leishmania donovani MHOM/SD/00/1S-2D promastigotes assessed as decrease in state 3 respiration at 25 uM after 14 hrs; format: functional; parameters: scale not given: the % may be the effect or the level left
[7] = system: Leishmania donovani; assay: Effect on mitochondrial function in Leishmania donovani MHOM/SD/00/1S-2D promastigotes assessed as decrease in oxygen consumption at 10 uM after 14 hrs relative to control; format: functional; parameters: scale not given: the % may be the effect or the level left; outline: as §1
[8] = system: Leishmania donovani; assay: Decrease in intracellular ATP level in Leishmania donovani 3-Luc promastigotes assessed as decrease in luminescence relative to control; format: functional, organism-based
[9] = system: Leishmania donovani; assay: Effect on plasma membrane integrity in Leishmania donovani MHOM/SD/00/1S-2D promastigotes assessed as SYTOX green fluorescence at 40 uM after 14 hrs; format: functional
Outline: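 Cells at 2 × 10⁶/ml in RPMI-10% HIFCS given increasing drug concentrations, 14 h at 25°C. Washed twice in Hanks-glucose and stained with 1 μM SYTOX green for 5 min in the dark. Fluorescence read at ex 485/em 520 nm and expressed as % of maximal signal after 0.1% Triton X-100.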

[10] = system: Leishmania donovani; assay: Inhibition of Leishmania donovani cytochrome c oxidase
[11] = system: Leishmania donovani; assay: Inhibition of TMPD-ascorbate-dependent oxygen consumption in digitonin-permeabilized Leishmania donovani MHOM/SD/00/1S-2D promastigotes at 25 uM after 14 hrs; format: functional, organism-based
[12] = system: Leishmania donovani; assay: Inhibition of Leishmania donovani cytochrome c reductase at 40 uM
Outline: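 Same L. donovani mitochondrial fraction (200 μg/ml protein, 0.02% TX-100, 75 mM sodium phosphate pH 7.4), with CcO first blocked by 10 mM KCN and oxidized cytochrome c as acceptor. Reaction started with 5 mM succinate; A550 change monitored. Controls lacked succinate or contained 2 μM antimycin A. HePC tested at 40 μM.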

[13] = system: Leishmania donovani; assay: Growth inhibition of Leishmania donovani MHOM/SD/00/1S-2D promastigotes at 40 uM assessed as inhibition of MTT reduction after 14 hrs; format: functional, organism-based; outline: as §2

How did the Activity [1] turn out when `CCCCCCCCCCCCCCCCOP(=O)([O-])OCC[N+](C)(C)C` [MILTEFOSINE] was run?
The Activity was 75%.

What about the Activity [2] of the same compound?
Its Activity is 38%.

And the EC50 [3]?
The EC50 was 10.2 µM.

What about the Activity [4] of the same compound?
The Activity was “Dose-dependent effect”.

What about the Activity [5] of the same compound?
The Activity was 44.4%.

What about the Activity [6] of the same compound?
The Activity was 40%.

And the Activity [7]?
The Activity was 95.4%.

What about the Activity [8] of the same compound?
Its Activity is “Active”.

What about the Activity [9] of the same compound?
Its Activity is 10%.

What about the Activity [10] of the same compound?
The Activity was “Dose-dependent effect”.

What about the Activity [11] of the same compound?
The Activity was “Active”.

And the inhibition [12]?
Its inhibition is 5%.

And the Activity [13]?
Its Activity is “Active”.
